FN deposit inh – fibronectin deposition inhibition; AH1F fibroblasts, Alexa488-fibronectin deposition fluorescence, overnight; inhibition, % at 12.6 µM; hit rate 0.086% among 350,000; AID 743247;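 active = mean inhibition across replicates of 30% or more, regardless of how many single replicates reach that level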
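Material – AH1F fibroblast monolayer, labelled fibronectin deposition · Reagent – labelled fibronectin 24 nM · Timing – 1 h adhesion, overnight exposure · Measured by – fluorescence at 485 nm excitation, 525 nm emission · Read-out – inhibition of fibronectin deposition signal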
SIRT5 block – sirtuin-5 (human) deacylase inhibition. hit rate 1.1% among 330,000. Purified SirT5, succinyl-peptide AMC, trypsin-coupled fluorescence. AID 652115. inhibition, % at 15 µM; in the data active = inhibition above about 15%
Target sequence (Q9NXA8 whole entry, looked up): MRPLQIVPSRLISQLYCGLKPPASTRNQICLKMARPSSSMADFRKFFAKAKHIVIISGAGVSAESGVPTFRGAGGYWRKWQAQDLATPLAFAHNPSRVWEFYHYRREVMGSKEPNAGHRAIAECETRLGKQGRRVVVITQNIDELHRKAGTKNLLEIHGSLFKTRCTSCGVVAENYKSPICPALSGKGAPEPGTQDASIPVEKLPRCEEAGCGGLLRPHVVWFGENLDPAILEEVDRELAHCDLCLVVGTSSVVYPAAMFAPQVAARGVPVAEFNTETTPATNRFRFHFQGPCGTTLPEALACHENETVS
E-selectin induc – induces E-selectin expression in human endothelial cells | P16581 | HUVEC E-selectin immunofluorescence imaging; normalized: neutral wells 0, TNF-alpha wells 100 | hit rate 0.37% among 260,000 | activation, % at 7.58 µM;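 active = mean E-selectin-positive cell signal at least 10% of the positive control, reached in at least 60% of replicates, without over 20% cell loss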
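Read-out basis: % PE-positive cells; Test system: HUVEC primary endothelial cells; Technique: immunofluorescence imaging; Dosing: single-point compound dose.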
Ecoli rRNA inh – inhibits bacterial ribosomal RNA function over humanized ribosomes. GFP signal change (wild-type ribosome), % (test concentration not listed). E. coli WT GFP vs humanized-ribosome RFP mutants, fluorescence, 24 h; stronger effect = lower value; DMSO median 0, no signal -100. hit rate 1.6% among 350,000;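 active = significant combined selectivity score with lowered wild-type GFP, culture density cut under 30%, mutant RFP and density less affected; inactive = any of these conditions unmet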
FGF22 binding – FGF22 (human) thermal shift binding; hit rate 1.5% among 340,000; AID 651658; recombinant FGF22 thermal shift, SYPRO orange fluorescence; percent of sucrose octasulfate shift, DMSO zero; activity (Tm shift, normalised), % at 9.99 µM;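 active = mean Tm shift, scaled 0 neutral to 100 positive control, at about 1.3% or above, every replicate too, limit read from the data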
Target sequence (Q9HCT0 whole entry, looked up): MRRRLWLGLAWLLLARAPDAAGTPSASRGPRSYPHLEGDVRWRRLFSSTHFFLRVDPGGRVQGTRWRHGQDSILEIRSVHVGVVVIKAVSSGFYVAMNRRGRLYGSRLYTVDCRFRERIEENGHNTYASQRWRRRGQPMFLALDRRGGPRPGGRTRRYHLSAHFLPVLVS
C2C12 statin – suppression of simvastatin myotoxicity. C2C12 myotubes + simvastatin, ATP luminescence, 48 h; scaled: DMSO 0, geranylgeraniol control 100. rescue of ATP level, % at 7.49 µM. hit rate 0.78% among 330,000. AID 602340;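 active = mean ATP rescue above about 67%, or every replicate alone reaching that limit, limit read from the data, passing the limit was not always enough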;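 note: myotubes were challenged with 10 µM simvastatin during compound exposure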
Each line names hits and unclear results; the compound was inactive in the other large screens; ! = a repeat was not active. Shown are actives, neighbours in structure and some others; about 4% of the full set was active somewhere.

C[C@H]1CN([C@@H](C)CO)C(=O)c2cc(-c3cccnc3)cnc2O[C@H]1CN(C)C(=O)Nc1ccccc1	none (no result: FN deposit inh)
CNC(=O)/C(C#N)=C1\SC(Cc2ccc(F)cc2)C(=O)N1c1ccccc1C (centres undefined)	none
C/C(=N\Nc1ccc(Cl)c(C(=O)O)c1)c1ccc(Br)s1	none (no result: E-selectin induc)
O=C(O)CCC(=O)/C=C/c1ccccc1	none (no result: E-selectin induc, C2C12 statin)
CN(C)C(=O)c1ccc(-c2ccc([C@H]3[C@@H](CO)N4CCCCN(C(=O)C5CCCC5)C[C@@H]34)cc2)cc1	none (no result: FN deposit inh, E-selectin induc, Ecoli rRNA inh, C2C12 statin)
CO[C@H]1CN(C)C(=O)c2ccc(NS(=O)(=O)c3ccc(Cl)cc3)cc2OC[C@H](C)N(C(=O)NC(C)C)C[C@H]1C	none
O=C(CN1CCCc2ccccc21)N/N=C/c1ccc(O)cc1O	Ecoli rRNA inh -15 (no result: SIRT5 block, E-selectin induc, C2C12 statin)
CC(C)N(CCC#N)C(=O)Nc1ccc2c(c1)CCO2	E-selectin induc 74 (no result: SIRT5 block, C2C12 statin)
Cc1nc(N2CCCCC2)c(C#N)c(C)c1[N+](=O)[O-]	Ecoli rRNA inh -33 (no result: C2C12 statin)
C[C@@H]1CN([C@@H](C)CO)C(=O)c2cc(/C=C/c3ccccc3)cnc2O[C@@H]1CN(C)S(=O)(=O)c1ccc(F)cc1	SIRT5 block 32!
CCOC(=O)Nc1c(C(=O)OC)[nH]c2cc(OC)ccc12	C2C12 statin 107 (no result: FN deposit inh, SIRT5 block, E-selectin induc, Ecoli rRNA inh, FGF22 binding)
Cc1nn(-c2ccccc2)c(Cl)c1/C=N/NC(=O)CNC(=O)c1ccccc1Cl	FGF22 binding 44 (no result: E-selectin induc)
Cc1ccc(S(=O)(=O)N2C[C@H]3n4c(=O)ccc(=O)n4C[C@H](OC(=O)NCc4ccco4)[C@@]3(O)C2)cc1	SIRT5 block 32.8
CCOC(=O)c1ccc(NC(=O)O[C@H]2[C@H](OC(=O)Nc3ccc4c(c3)OCO4)[C@@H](OC(=O)Nc3ccc4c(c3)OCO4)[C@@H](OC)O[C@@H]2CO)cc1	none (no result: FN deposit inh, E-selectin induc, Ecoli rRNA inh, C2C12 statin)
CCOC(=O)N1CCN(C(=O)C(c2ccccc2)c2ccccc2)CC1	C2C12 statin 114.8 (no result: FN deposit inh, SIRT5 block, E-selectin induc, Ecoli rRNA inh, FGF22 binding)
O=C(CCc1nnc(CCCc2ccccc2)o1)NCCc1ccccc1	none (no result: E-selectin induc, C2C12 statin)
C/C=C/c1ccc([C@@H]2[C@@H](CN(C(=O)COC)C(C)C)N(C(C)=O)[C@H]2CO)cc1	SIRT5 block 17.1
CC(C)C[C@H]1COc2cc(N3CC[C@H](O)C3)ccc2S(=O)(=O)N1	SIRT5 block 33.0 (no result: C2C12 statin)
C[C@@H]1CN([C@@H](C)CO)C(=O)Cc2cc(NC(=O)Nc3ccc(F)cc3)ccc2O[C@H]1CN(C)Cc1ccncc1	none (no result: FN deposit inh)
COc1ccccc1C1=NOC(COC(=O)c2ccc([N+](=O)[O-])cc2)C1 (centres undefined)	none (no result: E-selectin induc, C2C12 statin)
O=[N+]([O-])c1ccccc1S(=O)(=O)NCc1ccc(F)cc1	none (no result: E-selectin induc, C2C12 statin)
Cc1cc2ncc(C(=O)Nc3ccccc3)c(C)n2n1	none (no result: FN deposit inh, SIRT5 block, E-selectin induc, Ecoli rRNA inh, FGF22 binding)
C[C@@H]1CN([C@@H](C)CO)C(=O)c2cc(NS(=O)(=O)c3cccs3)ccc2O[C@@H](C)CCCCO[C@@H]1CN(C)S(=O)(=O)c1ccccc1	none (no result: E-selectin induc, C2C12 statin)
CC(C)NC(=O)N(C)C[C@H]1Oc2ccc(NC(=O)CCC(F)(F)F)cc2CC(=O)N([C@H](C)CO)C[C@@H]1C	E-selectin induc 43 (no result: FN deposit inh)
COc1ccc([C@@H]2CC=C(C(=O)O)[C@H](c3ccc(F)cc3)N2S(=O)(=O)c2ccc(Cl)cc2)cc1	Ecoli rRNA inh -18
CC(C)OC(=O)/C(C#N)=C/c1ccc(-c2ccc(SC(F)F)cc2)o1	none (no result: SIRT5 block, E-selectin induc, Ecoli rRNA inh, FGF22 binding, C2C12 statin)
COc1cccc([C@@H]2CC=C(C(=O)O)[C@H](c3ccc(C)cc3)N2S(=O)(=O)c2ccc(C)cc2)c1	Ecoli rRNA inh -19 (no result: E-selectin induc)
COC(=O)c1cccc(NC(=S)Nc2ccccc2Cl)c1	none
COC(=O)C1=C(C)NC(C)=C(C(=O)OC)C1C(=O)OC(C)C(=O)c1ccccc1 (centres undefined)	E-selectin induc 77.3
O=C(Nc1cccc(Cl)c1)N1C[C@H]2[C@@H](c3ccccc31)[C@H](CO)N2Cc1ccccc1Cl	FGF22 binding 84.2 (no result: FN deposit inh)
O=C(Cc1cccnc1)N1CC2(C1)[C@H](c1ccccc1)[C@@H](CO)N2C(=O)C1CCCCC1	none (no result: FN deposit inh, C2C12 statin)
COCC(=O)Nc1ccc2c(c1)OC[C@@H](C)N(CC1CC1)C[C@@H](C)[C@@H](OC)CN(C)C2=O	none
O=C1C=CCC(/C=C/c2ccccc2)O1 (centres undefined)	FGF22 binding 43.7 (no result: C2C12 statin)
CCOC(=O)C1=C(C)N=C2SC(C)C(=O)N2C1c1ccc(C(=O)OC)cc1 (centres undefined)	C2C12 statin 91 (no result: SIRT5 block, E-selectin induc, Ecoli rRNA inh, FGF22 binding)
COc1ccc(-c2nnn(CC(=O)N(CCO)C(C(=O)NC3CCCC3)c3ccncc3)n2)cc1 (centres undefined)	FGF22 binding 43 (no result: E-selectin induc, C2C12 statin)
CC(C(=O)Nc1cccc(S(=O)(=O)N2CCOCC2)c1)N1CCN(c2ccc(F)cc2)CC1 (centres undefined)	SIRT5 block 16 (no result: E-selectin induc, C2C12 statin)
COc1ccccc1NC(=O)CN1CCN(C(=O)C2CCCO2)CC1 (centres undefined)	SIRT5 block 46 (no result: C2C12 statin)
CCOC(=O)C1(CC2CCCCO2)CCN(Cc2nc3ccccc3[nH]2)CC1 (centres undefined)	none (no result: E-selectin induc)
C[C@H](CO)N1C[C@H](C)[C@H](CN(C)C(=O)Nc2cccc3ccccc23)OCCCC[C@H](C)Oc2ccc(NS(C)(=O)=O)cc2C1=O	none (no result: FN deposit inh, C2C12 statin)

Source: PubChem BioAssay
